Laboratory results published in ChEMBL document CHEMBL2029305, “N-Acyl and N-sulfonyloxazolidine-2,4-diones are pseudo-irreversible inhibitors of serine proteases” (Bioorg Med Chem Lett, 2012).
Calls of active or inactive are those of the source. No cut-off for these calls is given here.

Experiments:
Sus scrofa [1] = species: Sus scrofa; test: Inhibition of porcine pancreatic elastase using N-Suc-(L-Ala)3-p-nitroaniline at 600 molar excess
Outline: (§1)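 Pre-incubation of PPE with 300- or 600-fold molar excess of inhibitor; residual activity measured with N-Suc-(L-Ala)3-p-nitroanilide.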

Neutrophil elastase = molecular target: T1, Neutrophil elastase (Homo sapiens, UniProt P08246); test: Inhibition of human neutrophil elastase using chromogenic substrate (N-MeOSuc-Ala-Ala-Pro-Val-p-nitroanilide after 120 mins
T1 sequence (P08246 whole entry): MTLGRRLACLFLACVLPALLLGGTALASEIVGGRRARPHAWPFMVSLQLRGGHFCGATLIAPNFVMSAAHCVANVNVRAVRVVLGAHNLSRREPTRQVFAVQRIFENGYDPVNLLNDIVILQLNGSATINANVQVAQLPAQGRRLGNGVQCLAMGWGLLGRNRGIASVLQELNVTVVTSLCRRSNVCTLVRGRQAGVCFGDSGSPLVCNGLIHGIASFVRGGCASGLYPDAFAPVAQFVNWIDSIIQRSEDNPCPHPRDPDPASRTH

Sus scrofa [2] = species: Sus scrofa; test: Inhibition of porcine pancreatic elastase using N-Suc-(L-Ala)3-p-nitroaniline at 300 molar excess; outline: as §1
Sus scrofa [3] = species: Sus scrofa; test: Inhibition of porcine pancreatic elastase using N-Suc-(L-Ala)3-p-nitroaniline at 50 to 500 uM; conditions: TDE = time-dependent effect
Sus scrofa [4] = species: Sus scrofa; test: Inhibition of porcine pancreatic elastase using N-Suc-(L-Ala)3-p-nitroaniline
[5] = Half life of the compound in phosphate buffer at pH 7.4; format: physicochemical
Outline: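 Hydrolysis in phosphate buffer, pH 7.4, at 37 °C; half-life in min.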

Sus scrofa [6] = species: Sus scrofa; test: Inhibition of porcine pancreatic elastase using N-Suc-(L-Ala)3-p-nitroaniline assessed as remaining activity at 2.5 to 500 uM after 15 mins
Outline: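 PPE (5 µM) with inhibitor 2.5–500 µM in pH 7.25 HEPES, 15 min incubation; aliquots assayed for remaining activity (vt/v0) versus [I]/[E]0 ratio to estimate equivalents needed for inactivation.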

Cathepsin G = molecular target: T2, Cathepsin G (Homo sapiens, UniProt P08311); test: Inhibition of cathepsin G using Suc-Ala-Ala-Pro-Phe-p-nitroanilide as substrate after 30 mins
T2 sequence (P08311 whole entry): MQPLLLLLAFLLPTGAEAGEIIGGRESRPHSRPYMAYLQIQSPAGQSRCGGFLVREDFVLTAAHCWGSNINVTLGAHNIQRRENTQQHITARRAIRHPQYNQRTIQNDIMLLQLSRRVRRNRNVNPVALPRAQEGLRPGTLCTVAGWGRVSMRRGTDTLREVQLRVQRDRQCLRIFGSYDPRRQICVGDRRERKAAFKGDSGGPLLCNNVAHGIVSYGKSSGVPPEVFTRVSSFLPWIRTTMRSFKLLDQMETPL

[7] = Drug degradation in methanol assessed as methyl 4-methoxybenzoate formation at room temperature for 10 mins by TLC analysis in the presence of sodium methoxide; format: physicochemical
[8] = Drug degradation in methanol assessed as 2-(methoxycarbonyloxy)propan-2-yl 4-methoxybenzoylcarbamate formation at room temperature for 10 mins by TLC analysis in the presence of sodium methoxide; format: physicochemical
[9] = Drug degradation in CD3ONa/CD3OD solution assessed as methyl 4-methoxybenzoate formation at room temperature after 15 mins by 1H-NMR analysis in the presence of sodium methoxide; format: physicochemical; conditions: 0.25 h
[10] = Drug degradation in CD3ONa/CD3OD solution assessed as 2-(methoxycarbonyloxy)propan-2-yl 4-methoxybenzoylcarbamate formation at room temperature for 15 mins by 1H-NMR analysis in the presence of sodium methoxide; format: physicochemical; conditions: 0.25 h

Structure (SMILES)	IC50 (Neutrophil elastase)	inhibition (Sus scrofa [2])	inhibition (Sus scrofa [3])	inhibition (Sus scrofa [4])	half-life [5]	Activity (Sus scrofa [6])	other results
CC1OC(=O)N(Cc2ccccc2)C1=O (stereo not drawn)	> 500 µM	–	–	–	–	–	inhibition (Sus scrofa [1]): inactive
CC1(C)OC(=O)N(c2ccc([N+](=O)[O-])cc2)C1=O	> 500 µM	inactive	–	–	–	–	–
Cc1ccc(S(=O)(=O)N2C(=O)OC(C)(C)C2=O)cc1	2.6 µM	–	tde	Dose-dependent effect	6.86 min	< 20%	–
CC1OC(=O)N(c2ccc([N+](=O)[O-])cc2)C1=O (stereo not drawn)	> 500 µM	inactive	–	–	38.7 min	–	–
COc1ccc(C(=O)N2C(=O)OC(C)C2=O)cc1 (stereo not drawn)	> 500 µM	–	tde	Dose-dependent effect	–	< 20%	–
CC1(C)OC(=O)N(Cc2ccccc2)C1=O	15.6 µM	–	tde	Dose-dependent effect	–	–	IC50 (Cathepsin G): 2.1 µM
COc1ccc(C(=O)N2C(=O)OC(C)(C)C2=O)cc1	10.2 µM	–	tde	Dose-dependent effect	16.7 min	< 20%	Drug degradation [7]: Active; Drug degradation [8]: Active; IC50 (Cathepsin G): 14.2 µM; Drug degradation [9]: Active; Drug degradation [10]: Active
COc1ccc(N2C(=O)OC(C)C2=O)cc1 (stereo not drawn)	> 500 µM	–	–	–	–	–	inhibition (Sus scrofa [1]): inactive
COc1ccc(C(=O)N2C(=O)OC(c3ccccc3)C2=O)cc1 (stereo not drawn)	15.6 µM	–	tde	Dose-dependent effect	–	< 20%	–
COc1ccc(N2C(=O)OC(C)(C)C2=O)cc1	> 500 µM	inactive	–	–	–	–	–
